Assay results: the RNAGym collection of RNA variant scans (doi:10.1126/science.aae0568)
This sample holds only a part of the variants without activity.

B1: tRNA (parent)
chain: GUUCCGUUGGCGUAAUGGUAACGCGUCUCCCUCCUAAGGAGAAGACUGCGGGUUCGAGUCCCGUACGGAACG

Variants of: B1
Assay: yeast fitness relative to wild type (ratio to wild type); higher = fitter; tRNA-Arg(CCU), competitive growth, 37 C, YPD
How it was run: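 Variants of the tRNA-Arg(CCU) gene, chemically synthesised with a 3% per-site mutation rate at 69 sites, were placed at the native genomic locus in Saccharomyces cerevisiae. The pooled strains were competed in YPD at 37°C for 24 hours in six parallel replicates. Gene amplicons from the start population and from each end population were read by 100-nucleotide paired-end sequencing. Darwinian fitness relative to wild type came from changes in genotype frequencies; genotypes needed ≥ 100 starting reads, and estimates < 0.5 were set to 0.5.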

Compared with A20C C24U A42U U59C, U19C C34U A43U G63A A70C is lower in yeast fitness: 0.619 for the first, at most 0.5 for the second.

Compared with U19C A43G G44C A45C C66U, U19C C29U is higher in yeast fitness: 0.589 for the first, 0.948 for the second.

Compared with U19C C29G, U19C C29G G44C is lower in yeast fitness: 0.578 for the first, 0.505 for the second.

First: U19G A65G
Second: U19C U28C G48C A70C
The yeast fitness of the first is higher: 1.03 for the first, at most 0.5 for the second.

First: U19C C31U G56A G68C
Second: U19C A45C G48C
The yeast fitness of the first is lower: at most 0.5 for the first, 0.57 for the second.

Compared with U19G C34G A69C, U19G A21U C46U C66U is higher in yeast fitness: 0.504 for the first, 0.532 for the second.

Going from A20C A37C C66U to U19C G63A, the yeast fitness rises from at most 0.5 to 0.918.

Compared with U19C C22U G25C C27G A40C, A20C A42U A65U is lower in yeast fitness: 0.587 for the first, 0.553 for the second.

First: U19C C30A U47C
Second: A20C A37G A42G G68C
The yeast fitness of the first is higher: 0.693 for the first, at most 0.5 for the second.

U19G G63C A69U and A20C C24U C61G cannot be ordered by yeast fitness: at most 0.5 for the first, at most 0.5 for the second.

First: U19C G23C U53C
Second: A20C A70U
The yeast fitness of the first is lower: 0.562 for the first, 1.12 for the second.

Going from A20C A40G to U19C U32C, the yeast fitness rises from 0.647 to 0.926.

First: U19A U26C C30A G67U
Second: U19G U28A
The yeast fitness of the first is lower: at most 0.5 for the first, 0.613 for the second.

First: A20C C24G C33G
Second: U19C C22G
The yeast fitness of the first is lower: at most 0.5 for the first, 0.978 for the second.

Compared with U19A C55U, U19G A69U is higher in yeast fitness: 0.694 for the first, 0.892 for the second.

Compared with U19G A69C, U19C U28C C29G A57U is lower in yeast fitness: 0.856 for the first, at most 0.5 for the second.

First: U19C A21U A40U
Second: U19C A36C U47A G48C U54G A65C
The yeast fitness of the first is higher: 0.641 for the first, at most 0.5 for the second.

First: U19G A20U C27G G58A
Second: U19A G25A A37U A42G C55U
The yeast fitness of the first is higher: 0.527 for the first, at most 0.5 for the second.

Compared with U19G C49A C62G C66U A70G, A20C C29G A65U is higher in yeast fitness: at most 0.5 for the first, 0.51 for the second.

U19C A36U A70U and A20C A40U A65U G67C cannot be ordered by yeast fitness: at most 0.5 for the first, at most 0.5 for the second.

First: A20C A40G C62G
Second: A20C A21U C27G U32C U35G
The yeast fitness of the first is higher: 0.864 for the first, at most 0.5 for the second.

Going from U19C C34A G50C G56A to U19G G38C, the yeast fitness rises from 0.55 to 0.637.

U19C C29A A37G and U19A G41C A70U cannot be ordered by yeast fitness: at most 0.5 for the first, at most 0.5 for the second.

Going from U19C U32A G67A to U19A C60G A70C, the yeast fitness falls from 0.65 to 0.502.

U19C C33A C34G and A20C A21C C61A G67C cannot be ordered by yeast fitness: at most 0.5 for the first, at most 0.5 for the second.

U19G A20U U26A G38C A45G C46G G50A G56C and U19C G48C C55U cannot be ordered by yeast fitness: at most 0.5 for the first, at most 0.5 for the second.

Going from U19G U35C A43C G52C U54A to A20C A21G, the yeast fitness rises from at most 0.5 to 0.953.

U19C C55U C61A and U19A U26C C49G C66G cannot be ordered by yeast fitness: at most 0.5 for the first, at most 0.5 for the second.

Going from U19G A20U U53A G56A A65U to A20C C27U A37C A42G, the yeast fitness rises from at most 0.5 to 0.688.

Compared with U19G A20U A69U, A20C C24G A40C C55G is lower in yeast fitness: 0.86 for the first, at most 0.5 for the second.

First: A20C A21U C31U C60U A65U
Second: A20C C24A G56A C62U A70C
The yeast fitness of the first is lower: at most 0.5 for the first, 0.588 for the second.

Compared with U19C A37U C66G, U19G C24G U28C is higher in yeast fitness: at most 0.5 for the first, 0.681 for the second.

Compared with U19C C24U U64A, A20C A42C A69U is lower in yeast fitness: 0.73 for the first, 0.576 for the second.

U19C C29G U32G C61U C66A and U19C C24G A37U U47A A65G C66U cannot be ordered by yeast fitness: at most 0.5 for the first, at most 0.5 for the second.

First: A20C A21G A45U G67C
Second: U19G C29U
The yeast fitness of the first is lower: 0.61 for the first, 0.795 for the second.

First: U19G A42U C55U
Second: U19C G50A C55A G63A C66A
The yeast fitness of the first is higher: 0.692 for the first, at most 0.5 for the second.

Compared with A20C A36G G48A G50C, U19C A43U C62A is higher in yeast fitness: at most 0.5 for the first, 0.628 for the second.

First: U19C G25C G51C C60U G67A
Second: U19A C60G A69U
The yeast fitness of the first is higher: 0.545 for the first, at most 0.5 for the second.

First: U19G U28C A42C
Second: U19C C31A
The yeast fitness of the first is lower: 0.669 for the first, 0.768 for the second.

First: U19C G38A G41A
Second: A20C C22G C60A
The yeast fitness of the first is higher: 0.577 for the first, at most 0.5 for the second.

Going from U19C G39C G41C to U19C C24U C31G U35A C61A A69C, the yeast fitness falls from 0.51 to at most 0.5.

U19C G48A G58C C61A and U19C A37C C62A U64C cannot be ordered by yeast fitness: at most 0.5 for the first, at most 0.5 for the second.

Going from U19C G68C to U19A U47A C61A, the yeast fitness falls from 0.83 to 0.549.

Going from A20C C27U A40C to U19C A36C G41C, the yeast fitness falls from 0.63 to at most 0.5.

First: A20C C24G C27A G44A
Second: A20C A42U
The yeast fitness of the first is lower: at most 0.5 for the first, 0.782 for the second.

Going from U19C A21U to U19C A21C, the yeast fitness rises from 0.846 to 1.12.

First: U19A U35A A36U C55G G56C
Second: U19C U53C
The yeast fitness of the first is lower: at most 0.5 for the first, 0.694 for the second.

Going from U19G A20U C27G to U19G A20U C27A, the yeast fitness rises from at most 0.5 to 0.587.

U19C A20C C31G G67A and A20C C22U G39C cannot be ordered by yeast fitness: at most 0.5 for the first, at most 0.5 for the second.

First: U19C U54A
Second: U19C U54C
The yeast fitness of the first is lower: 0.559 for the first, 0.879 for the second.

U19C A20C C33U A69C and U19G A57G C66U cannot be ordered by yeast fitness: at most 0.5 for the first, at most 0.5 for the second.

Going from U19C G38C G44C C46A A70G to U19G A21U C29G, the yeast fitness rises from 0.574 to 0.62.

First: A20C A40C G48C
Second: A20C A40G A65G
The yeast fitness of the first is higher: 0.719 for the first, 0.57 for the second.

Going from A20C C22U U47A C62U to A20C C27U C55U, the yeast fitness rises from 0.643 to 0.76.

Compared with U19A G25C C33A A37G G44A, U19A G50A is higher in yeast fitness: at most 0.5 for the first, 0.795 for the second.

First: U19C A42U
Second: U19C G38A
The yeast fitness of the first is higher: 1.12 for the first, 1.01 for the second.

First: U19G U32G
Second: A20C A37G A45C
The yeast fitness of the first is higher: 0.62 for the first, at most 0.5 for the second.

U19C C60U C62U A69G and A20C A37C G41C G51C cannot be ordered by yeast fitness: at most 0.5 for the first, at most 0.5 for the second.

U19C C29G U54A A65C and A20C C29G G52A cannot be ordered by yeast fitness: at most 0.5 for the first, at most 0.5 for the second.

First: U19A U28A U53G
Second: U19A C66G
The yeast fitness of the first is lower: at most 0.5 for the first, 0.686 for the second.

First: U19A C66U
Second: U19A C66A
The yeast fitness of the first is higher: 0.996 for the first, 0.607 for the second.

Going from U19G C22U A37G C66U A69U to U19G C24A C30U, the yeast fitness falls from 0.61 to at most 0.5.

Going from U19C U32G C33G to U19C A37G C49U A69C, the yeast fitness rises from at most 0.5 to 0.51.

First: U19C A20C
Second: A20C C27G
The yeast fitness of the first is higher: 0.805 for the first, 0.633 for the second.

First: U19G A43U
Second: U19G A43C
The yeast fitness of the first is higher: 1.04 for the first, 0.971 for the second.

Going from U19A G58A A69U to A20C C22G C29A C55G G56C, the yeast fitness falls from 1.2 to at most 0.5.

First: U19C C30G
Second: U19C C27A
The yeast fitness of the first is lower: 0.645 for the first, 0.987 for the second.

A20C C24G C29G A37G C66G and U19C C46A A57C A70C cannot be ordered by yeast fitness: at most 0.5 for the first, at most 0.5 for the second.

First: U19G C61U
Second: U19C A20U A42C A65C A69U
The yeast fitness of the first is higher: 0.77 for the first, at most 0.5 for the second.

Compared with A20C A21G A69C, U19C A21U C22A C49U is lower in yeast fitness: 0.825 for the first, 0.536 for the second.

Going from U19A U53A to U19C G48A G50A, the yeast fitness rises from 0.553 to 0.693.

First: A20C C22U A45C A65C
Second: A20C
The yeast fitness of the first is lower: at most 0.5 for the first, 1.01 for the second.

First: U19G A20U G52A
Second: U19C A20C C33U U35A C49A A69U
The yeast fitness of the first is higher: 0.698 for the first, at most 0.5 for the second.

U19G U26A U28C and U19A U35A A37G A43U A45C cannot be ordered by yeast fitness: at most 0.5 for the first, at most 0.5 for the second.

Compared with A20C C22A A36C A69U, U19C A45G C62U is higher in yeast fitness: at most 0.5 for the first, 0.953 for the second.

Going from U19G C27G A65C C66G to U19A C62U, the yeast fitness rises from 0.907 to 0.931.

Compared with A20C A21C G23C C30G A65U C66U, U19G C27G is higher in yeast fitness: at most 0.5 for the first, 0.776 for the second.

First: U19C C31A G50U C62G G63A
Second: U19G A21G
The yeast fitness of the first is lower: at most 0.5 for the first, 1.05 for the second.

U19G C27U A42C and A20C C22U A40U A65G A69C cannot be ordered by yeast fitness: at most 0.5 for the first, at most 0.5 for the second.

First: U19A G52C
Second: A20C C24G A37G
The yeast fitness of the first is higher: 0.656 for the first, at most 0.5 for the second.

Going from U19G A37G C66U to U19C A45C C61A, the yeast fitness falls from 0.639 to at most 0.5.

Going from A20C C22U A43U to A20C C24U A57G C61U, the yeast fitness rises from 0.584 to 0.617.

Going from U19C A20C A21U to U19C U26G, the yeast fitness rises from at most 0.5 to 0.815.

With U19C U26C the yeast fitness was 0.928.
